SMILES strings stand for the structures. Converted amounts (≈) assume the structure as drawn.

This note sets out measurements from ChEMBL document CHEMBL3352173, “Optimization of pyrrolamide topoisomerase II inhibitors toward identification of an antibacterial clinical candidate (AZD5099)” (J Med Chem, 2014).

Data set [1] is described as follows: Clearance in TR-negative Wistar rat at 10 mg/kg, iv. The data set is classed as ADME, organism-based. Further details: dose 10 mg/kg, route intravenous. Conditions: in vivo.
A further data set relates to Mus musculus. Briefly: fAUC in methicillin-sensitive Staphylococcus aureus ARC516 infected in neutropenic CD1 mouse thigh model at 30 mg/kg, ip q6. Further details: dose 30 mg/kg, route intraperitoneal. As to conditions: in vivo. It is filed as ADME, organism-based.
The test system of data set [2] is Staphylococcus aureus. Briefly: Antibacterial activity against methicillin-sensitive Staphylococcus aureus ARC516 infected in neutropenic CD1 mouse thigh model assessed as decrease in bacterial viable counts at 30 mg/kg, ip q6. It is filed as functional. As to conditions: route intraperitoneal. In short, it runs like this: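 Read-out is viable CFU recovered from the infected thigh after treatment. The change is expressed as log CFU relative to the bacterial burden at the start of treatment (the pre-treatment inoculum). Untreated infected controls are run in parallel and counted over the same infection-to-treatment interval.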

The nature of data set [3]: Percentage unbound in mouse plasma. The data set is classed as ADME, cell-free.
The nature of data set [4]: Bioavailability in dog at 10 mg/kg, iv. The data set is classed as ADME, organism-based, Canis lupus familiaris. As to conditions: plasma.
Data set [5] relates to Haemophilus influenzae. Kind of data set: Antimicrobial activity against Haemophilus influenzae by broth microdilution/CLSI method. It is filed as functional. As to conditions: Haemophilus influenzae.
The nature of data set [6]: Percentage unbound in human plasma. It is filed as ADME, cell-free.
A further data set concerns the target DNA gyrase subunit B (Staphylococcus aureus, UniProt P0A0K8). Briefly: Inhibition of ATPase activity of Staphylococcus aureus GyrB. The method in brief:
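IC50 was determined against S. aureus GyrB in the routine screening assay. The enzyme concentration limits resolution below 10 nM.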

Data set [7] can be described thus: Ratio of MIC for methicillin, quinolone-resistant Staphylococcus aureus to fraction unbound in human plasma. It is filed as ADME.
In data set [8] the test system is Escherichia coli. Briefly: Antimicrobial activity against wild-type Escherichia coli Eco523 by broth microdilution/CLSI method. The data set is classed as functional. Conditions: Escherichia coli, Eco523; read-out: MIC.
Data set [9] has as its system Staphylococcus aureus. Briefly: Antimicrobial activity against methicillin-sensitive Staphylococcus aureus by broth microdilution/CLSI method. It is filed as functional. As to conditions: Staphylococcus aureus; read-out: MIC.
The nature of data set [10]: AUC in methicillin-sensitive Staphylococcus aureus ARC516 infected in neutropenic CD1 mouse thigh model at 30 mg/kg, ip q6. As to conditions: in vivo. The data set is classed as ADME, organism-based. Further details: dose 30 mg/kg, route intraperitoneal.
Data set [11] can be described thus: Solubility of the compound. The data set is classed as physicochemical.
Data set [12] can be described thus: Percentage unbound in rat plasma. It is filed as ADME, cell-free.
The nature of data set [13]: Percentage unbound in dog plasma. It is filed as ADME, cell-free, Canis lupus familiaris.
In data set [14] the test system is Staphylococcus aureus. Briefly: Antibacterial activity against methicillin-sensitive Staphylococcus aureus ARC516 infected in ip dosed neutropenic CD1 mouse thigh model assessed as decrease in bacterial viable counts treated for q6. It is filed as functional. As to conditions: ARC516, Thigh muscle.
The nature of data set [15]: Dissociation constant, pKa of the compound. It is filed as physicochemical.
Data set [16] is described as follows: Clearance in rat at 10 mg/kg, iv. Further details: dose 10 mg/kg, route intravenous. The data set is classed as ADME, organism-based. Conditions: in vivo.
Data set [17] can be described thus: Bioavailability in CD1 mouse at 10 mg/kg, […]. The data set is classed as ADME, organism-based. Conditions: in vivo.
Data set [18] can be described thus: Octanol-phosphate buffer distribution coefficient, log D of the compound at pH 7.4 by shake flask method. It is filed as physicochemical.
In another data set the test system is Streptococcus pyogenes. Briefly: Antimicrobial activity against Streptococcus pyogenes by broth microdilution/CLSI method. The data set is classed as functional.
Data set [19] in a line: Clearance in CD1 mouse at 10 mg/kg, iv. Further details: dose 10 mg/kg, route intravenous. It is filed as ADME, organism-based. Conditions: in vivo.
Data set [20] can be described thus: Clearance in dog at 10 mg/kg, iv. The data set is classed as ADME, organism-based, Canis lupus familiaris. Further details: dose 10 mg/kg, route intravenous. As to conditions: plasma.
The subject of another data set is Moraxella catarrhalis. Briefly: Antimicrobial activity against Moraxella catarrhalis by broth microdilution/CLSI method. The data set is classed as functional. Conditions: Moraxella catarrhalis; read-out: MIC. A general note: Dilution methods test growth across graded concentrations, often in twofold steps.
Data set [21] concerns Staphylococcus aureus. Briefly: Antimicrobial activity against methicillin, quinolone-resistant Staphylococcus aureus by broth microdilution/CLSI method. As to conditions: Staphylococcus aureus; read-out: MIC. The data set is classed as functional.
For the next data set, the system named is Streptococcus pneumoniae. Kind of data set: Antibacterial activity against Streptococcus pneumoniae by broth microdilution/CLSI method. As to conditions: Streptococcus pneumoniae; read-out: MIC. It is filed as functional.
Data set [22] has as its system Escherichia coli. Kind of data set: Antimicrobial activity against Escherichia coli tolC- by broth microdilution/CLSI method. The data set is classed as functional. As to conditions: Escherichia coli; read-out: MIC.
Data set [23] in a line: Clearance in Wistar rat at 10 mg/kg, iv. Further details: dose 10 mg/kg, route intravenous. Conditions: in vivo. It is filed as ADME, organism-based.
The nature of data set [24]: Bioavailability in Wistar rat at 10 mg/kg, […]. It is filed as ADME, organism-based. As to conditions: in vivo.
A further data set concerns Enterococcus faecium. Kind of data set: Antimicrobial activity against Enterococcus faecium by broth microdilution/CLSI method. It is filed as functional.
The subject of data set [25] is Enterococcus faecalis. Briefly: Antimicrobial activity against vancomycin-resistant Enterococcus faecalis by broth microdilution/CLSI method. It is filed as functional.
Data set [26] has as its system Staphylococcus aureus. Briefly: Antimicrobial activity against Staphylococcus aureus by broth microdilution/CLSI method. The data set is classed as functional.
For data set [27], the system named is Enterococcus faecalis. Kind of data set: Antimicrobial activity against Enterococcus faecalis by broth microdilution/CLSI method. It is filed as functional.
The test system of data set [28] is Staphylococcus aureus. Briefly: Antimicrobial activity against methicillin-resistant Staphylococcus aureus by broth microdilution/CLSI method. It is filed as functional.
In data set [29] the test system is Haemophilus influenzae. Briefly: Antimicrobial activity against amoxicillin-resistant Haemophilus influenzae by broth microdilution/CLSI method. It is filed as functional.
Data set [30] deals with Staphylococcus aureus. Briefly: Antimicrobial activity against 2 times drug resistance selected Staphylococcus aureus ARC516-1F by broth microdilution/CLSI method. It is filed as functional.
Data set [31] concerns Staphylococcus aureus. Briefly: Antimicrobial activity against Staphylococcus aureus ARC516 by broth microdilution/CLSI method. The data set is classed as functional.
The subject of data set [32] is Staphylococcus aureus. Briefly: Antimicrobial activity against 2 times drug resistance selected Staphylococcus aureus ARC516-2F by broth microdilution/CLSI method. The data set is classed as functional.

DNA gyrase subunit B, sequence (P0A0K8 whole entry): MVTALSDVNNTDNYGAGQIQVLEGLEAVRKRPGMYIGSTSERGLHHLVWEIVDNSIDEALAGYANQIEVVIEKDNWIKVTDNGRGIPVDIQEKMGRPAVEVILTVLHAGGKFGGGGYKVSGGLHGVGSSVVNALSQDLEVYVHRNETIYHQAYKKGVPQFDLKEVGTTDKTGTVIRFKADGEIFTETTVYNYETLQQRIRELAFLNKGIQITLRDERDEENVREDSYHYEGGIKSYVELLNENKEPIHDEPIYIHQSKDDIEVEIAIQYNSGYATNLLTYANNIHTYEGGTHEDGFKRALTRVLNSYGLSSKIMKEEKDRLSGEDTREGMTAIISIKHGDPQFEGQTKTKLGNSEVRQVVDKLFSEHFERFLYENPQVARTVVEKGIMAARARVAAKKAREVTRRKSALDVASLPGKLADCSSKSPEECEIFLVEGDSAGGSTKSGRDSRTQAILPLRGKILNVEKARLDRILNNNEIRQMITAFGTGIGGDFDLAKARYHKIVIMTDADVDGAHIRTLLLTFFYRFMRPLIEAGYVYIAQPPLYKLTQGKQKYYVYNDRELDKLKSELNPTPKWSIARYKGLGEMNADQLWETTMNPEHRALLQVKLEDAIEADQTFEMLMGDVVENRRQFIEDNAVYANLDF

Broadly, the clearance is a measure of how efficiently the substance is removed, as volume per time. Broadly, the fraction unbound is free concentration divided by total concentration. A high value points to weak binding. The term bioavailability denotes the share of a dose that reaches the circulation, judged against a reference dose that is usually intravenous. The term IC50 denotes the concentration that inhibits the measured activity by half. Broadly, the AUC is concentration integrated over time. Read a low AUC as less exposure. Usually solubility stands for how much of the substance goes into solution per volume. Low values mean little dissolved substance, high ones much dissolved substance. A word on the pKa: it is the pH at which an ionisable group is half protonated. A word on the logD: it is lipophilicity at a set pH, counting ionised and neutral species. A high value points to a more lipophilic compound. For `CO[C@H]1CN(c2nc(-c3ncccn3)c(C(=O)O)s2)CC[C@H]1NC(=O)c1[nH]c(C)c(Cl)c1Cl`, the clearance in [1] was found to be 9.3 mL/min/kg; in data set [16], 34 mL/min/kg; in [19], 22 mL/min/kg; in data set [20], 1.9 mL/min/kg; in data set [23], 18 mL/min/kg. The same molecule came in with a fAUC in the data set with Mus musculus of 6.7 µg·h/mL. In addition, the deltalog10CFU in the data set with Staphylococcus aureus [2] is given as -1.57. The fraction unbound in data set [3] is 0.18; in [6], 0.096; in data set [12] it was 0.19; in data set [13] it was 0.24. In addition, the bioavailability in data set [4], in data set [17] and in data set [24] was 100% throughout. The MIC in the data set with Haemophilus influenzae [5] (read-out: MIC) came out at 0.2 µg/mL (≈ 0.391 µM); in the data set on Escherichia coli [8], 23 µg/mL (≈ 45 µM); in the data set with Staphylococcus aureus [9] it was 0.09 µg/mL (≈ 0.176 µM); with Staphylococcus aureus [14], 0.06 µg/mL (≈ 0.117 µM); against Streptococcus pyogenes, 0.016 µg/mL (≈ 0.0313 µM); in the data set on Moraxella catarrhalis, 0.031 µg/mL (≈ 0.0606 µM). Besides, the values for the MIC in the data set on Staphylococcus aureus [21], with Streptococcus pneumoniae and in the data set with Escherichia coli [22] were 0.12 µg/mL (≈ 0.235 µM), 8 ng/mL (≈ 0.0156 µM) and 0.5 µg/mL (≈ 0.978 µM), respectively. The molecule also yielded an IC50 against DNA gyrase subunit B below 10 nM. In addition, the Ratio in [7] is recorded as 1.25. In data set [10], this molecule gave an AUC of 37600 ng·h/mL. For the same molecule, the concentration in solution in data set [11] (solubility) came to 350 µM (≈ 179 µg/mL). For the same molecule, in data set [15], the pKa worked out at 5.2. Besides, the logD in data set [18] was 0.54.
`C[C@H]1COc2c(N3CCN(C)CC3)c(F)cc3c(=O)c(C(=O)O)cn1c23.C[C@H]1COc2c(N3CCN(C)CC3)c(F)cc3c(=O)c(C(=O)O)cn1c23.O` [LEVOFLOXACIN]: the MIC90 in the data set on Enterococcus faecium is above 128 µg/mL; against Haemophilus influenzae [5], 0.015 µg/mL; against Enterococcus faecalis [25] it was 64 µg/mL; in the data set with Staphylococcus aureus [26], 32 µg/mL; against Enterococcus faecalis [27] it was 32 µg/mL; in the data set on Staphylococcus aureus [28], 64 µg/mL. This molecule also showed an MIC90 against Haemophilus influenzae [29] of 0.015 µg/mL.
For `CC(=O)NC[C@H]1CN(c2ccc(N3CCOCC3)c(F)c2)C(=O)O1` [LINEZOLID], the MIC against Staphylococcus aureus [30] worked out at 1 µg/mL (≈ 2.96 µM); in the data set with Staphylococcus aureus [31] it was 1 µg/mL (≈ 2.96 µM); in the data set on Staphylococcus aureus [32], 0.5 µg/mL (≈ 1.48 µM).
